In publication PMC10666245 (ACS Omega, 2023):

Tests used:
mushroom tyrosinase [1] = test: Mushroom tyrosinase inhibition, monophenolase assay; type: biochemical, Agaricus bisporus (mushroom); settings: L-tyrosine substrate; for pIC50 ±SEM Monophenolase: mushroom tyrosinase, pH 6.5
Procedure, shortened: (§1)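 Test compound came from 10 mM DMSO stocks. […] Enzyme, diluted to 500 U/mL before plating, was preincubated 15 min with test compound, then substrate was added. A490 was read every 3 min up to 30 min.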

mushroom tyrosinase [2] = test: Mushroom tyrosinase inhibition, diphenolase assay; type: biochemical, Agaricus bisporus (mushroom); settings: L-DOPA substrate; for % inhibition 500 μM ±SD Diphenolase: at 500 μM; for % inhibition ±SD Diphenolase: at 200 μM (asterisk)
Procedure, shortened: as §1

[3] = Radical scavenging activity, DPPH assay; settings: at 500 μM, 30 min, 37 °C
Procedure, shortened: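 DPPH (250 μM in methanol) was mixed with an equal volume of test compound prepared at 1 mM in methanol. Reference antioxidants were run alongside, with DMSO as negative control. A515 was read after 30 min at 37 °C, in triplicate. Scavenging = 100 × (control Abs − sample Abs)/control Abs.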

[4] = Cytotoxicity against mammalian cells; type: cell-based; settings: mouse, NCTC clone L929 murine fibroblast cells
Procedure, shortened: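 Murine NCTC fibroblasts (ATCC clone 929) were grown in RPMI-1640 with 10% FBS, counted by hemocytometer and seeded at 6 × 10^4/well. They were exposed to test compound at 200–1.5 μM for 48 h at 37 °C in humidified 5% CO2. Viability was read by MTT, and CC50 was derived by nonlinear regression.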

| pIC50 ±SEM Monophenolase (mushroom tyrosinase [1]) | % inhibition 500 μM ±SD Diphenolase (mushroom tyrosinase [2]) | Compound | further results |
| --- | --- | --- | --- |
| 4.42 ± 0.04 | (37.0 ± 2.7%) | O=C(c1ccc(O)c(O)c1)N1CCN(Cc2ccccc2)CC1 [Compound 1a, (4-Benzylpiperazin-1-yl)-(3,4-dihydroxyphenyl)methanone] |  |
| 4.49 ± 0.02 | (41.6 ± 1.2%) | COc1cc(C(=O)N2CCN(Cc3ccccc3)CC2)ccc1O [Compound 1b, (4-Benzylpiperazin-1-yl)(4-hydroxy-3-methoxyphenyl)methanone] |  |
| 3.94 ± 0.06 | (44.2 ± 3.0%) | COc1ccc(C(=O)N2CCN(Cc3ccccc3)CC2)cc1 [Compound 1c, (4-Benzylpiperazin-1-yl)-(4-methoxyphenyl)methanone] |  |
| 4.11 ± 0.05 | (35.2 ± 3.3%) | O=C(c1ccc(O)cc1)N1CCN(Cc2ccccc2)CC1 [Compound 1d, (4-Benzylpiperazin-1-yl)-(4-hydroxyphenyl)methanone] |  |
| 4.37 ± 0.04 | (45.2 ± 7.6%) | O=C(c1ccc(Cl)cc1)N1CCN(Cc2ccccc2)CC1 [Compound 1e, 1-Benzyl-4-(4-chlorobenzoyl)piperazine] |  |
| 4.42 ± 0.04 | (27.7 ± 3.0%) | O=C(c1ccc(O)c(O)c1)N1CCN(c2ccccc2)CC1 [Compound 2a, (3,4-Dihydroxyphenyl)-(4-phenylpiperazin-1-yl)methanone] |  |
| 3.85 ± 0.03 | (24.3 ± 4.1%) | COc1cc(C(=O)N2CCN(c3ccccc3)CC2)ccc1O [Compound 2b, (4-Hydroxy-3-methoxyphenyl)-(4-phenylpiperazin-1-yl)methanone] |  |
| 3.54 ± 0.05 | (31.1 ± 5.3%) | COc1ccc(C(=O)N2CCN(c3ccccc3)CC2)cc1 [Compound 2c, (4-Methoxyphenyl)-(4-phenylpiperazin-1-yl)methanone] |  |
|  |  | O=C(/C=C/c1ccc(O)c(O)c1)N1CCN(Cc2ccccc2)CC1 [Compound 3a, (E)-1-(4-Benzylpiperazin-1-yl)-3-(3,4-dihydroxyphenyl)prop-2-en-1-one] | IC50 (mushroom tyrosinase [1]; read-out: IC50 tyrosinase inhibition, monophenolase): < 100 µM; pIC50 ±SEM Diphenolase (mushroom tyrosinase [2]; mushroom tyrosinase, pH 6.5): 4.18 ± 0.03; IC50 (mushroom tyrosinase [2]; read-out: IC50 tyrosinase inhibition, diphenolase): < 100 µM; radical scavenging activity (DPPH) [3]: 29% |
| 4.16 ± 0.02 | (42.3 ± 3.4%) | COc1cc(/C=C/C(=O)N2CCN(Cc3ccccc3)CC2)ccc1O [Compound 3b, (2E)-1-(4-Benzylpiperazin-1-yl)-3-(4-hydroxy-3-methoxyphenyl)prop-2-en-1-one] |  |
| 3.86 ± 0.04 | (43.5 ± 2.3%) | COc1ccc(/C=C/C(=O)N2CCN(Cc3ccccc3)CC2)cc1 [Compound 3c, (E)-1-(4-Benzylpiperazin-1-yl)-3-(4-methoxyphenyl)prop-2-en-1-one] |  |
| 4.54 ± 0.03 | (43.0 ± 2.9%) | O=C(/C=C/c1ccc(O)cc1)N1CCN(Cc2ccccc2)CC1 [Compound 3d, (E)-1-(4-Benzylpiperazin-1-yl)-3-(4-hydroxyphenyl)prop-2-en-1-one] |  |
|  |  | O=C(/C=C/c1ccc(O)c(O)c1)N1CCN(c2ccccc2)CC1 [Compound 4a, (E)-3-(3,4-Dihydroxyphenyl)-1-(4-phenylpiperazin-1-yl)prop-2-en-1-one] | CC50 at 48 h [4]: 57.2 ± 2 µM; radical scavenging activity (DPPH) [3]: 65.0% |
| 4.50 ± 0.04 | (51.5 ± 3.2%) | COc1cc(/C=C/C(=O)N2CCN(c3ccccc3)CC2)ccc1O [Compound 4b, (E)-3-(4-Hydroxy-3-methoxyphenyl)-1-(4-phenylpiperazin-1-yl)prop-2-en-1-one] |  |
| 4.74 ± 0.04 |  | O=C(c1ccc(O)c(O)c1)N1CCC(Cc2ccccc2)CC1 [Compound 5a, (4-Benzyl-1-piperidyl)-(3,4-dihydroxyphenyl)methanone] | % inhibition ±SD Diphenolase (mushroom tyrosinase [2]): (30.9 ± 3.9%); radical scavenging activity (DPPH) [3]: 42% |
| 4.99 ± 0.01 |  | COc1cc(C(=O)N2CCC(Cc3ccccc3)CC2)ccc1O [Compound 5b, (4-Benzyl-1-piperidyl)-(4-hydroxy-3-methoxy-phenyl)methanone] | % inhibition ±SD Diphenolase (mushroom tyrosinase [2]): (13.2 ± 0.8%); radical scavenging activity (DPPH) [3]: 10% |
| 4.67 ± 0.01 | (30.5 ± 1.6%) | COc1ccc(C(=O)N2CCC(Cc3ccccc3)CC2)cc1 [Compound 5c, 4-Benzyl-1-(4-methoxybenzoyl)piperidine] |  |
| 4.59 ± 0.01 |  | O=C(c1ccc(O)cc1)N1CCC(Cc2ccccc2)CC1 [Compound 5d, (4-Benzyl-1-piperidyl)-(4-hydroxyphenyl)methanone] | % inhibition ±SD Diphenolase (mushroom tyrosinase [2]): (14.7 ± 1.6%) |
| 4.56 ± 0.01 |  | O=C(/C=C/c1ccc(O)c(O)c1)N1CCC(Cc2ccccc2)CC1 [Compound 6a, (E)-1-(4-Benzyl-1-piperidyl)-3-(3,4-dihydroxyphenyl)prop-2-en-1-one] | % inhibition ±SD Diphenolase (mushroom tyrosinase [2]): (18.5 ± 1.1%) |
| 4.53 ± 0.01 |  | COc1cc(/C=C/C(=O)N2CCC(Cc3ccccc3)CC2)ccc1O [Compound 6b, (E)-1-(4-Benzyl-1-piperidyl)-3-(4-hydroxy-3-methoxy-phenyl)prop-2-en-1-one] | % inhibition ±SD Diphenolase (mushroom tyrosinase [2]): (12.0 ± 1.5%); radical scavenging activity (DPPH) [3]: 28% |
|  |  | O=C(/C=C/c1ccc(O)cc1)N1CCC(Cc2ccccc2)CC1 [Compound 6d, (E)-1-(4-Benzyl-1-piperidyl)-3-(4-hydroxyphenyl)prop-2-en-1-one] | % inhibition ±SD Monophenolase (mushroom tyrosinase [1]; at 200 μM (asterisk)): (48.3 ± 1.1%); % inhibition ±SD Diphenolase (mushroom tyrosinase [2]): (20.3 ± 1.3%) |
| 4.00 ± 0.01 | (16.4 ± 13.0%) | O=C(O)/C=C/c1ccc(O)cc1 [pCA, p-coumaric acid, reference compound] |  |
| 4.85 ± 0.07 | (22.1 ± 3.1%) | (E)-1-(1-Benzylpiperidin-4-yl)-3-(4-methoxyphenyl)prop-2-en-1-one [Compound 6c] |  |
